We go through 17 compounds from ChEMBL document CHEMBL5329171, “First-in-class small molecule inhibitors of ICOS/ICOSL interaction as a novel class of immunomodulators” (RSC Med Chem, 2023).

Molecules are shown by their SMILES.

Data set [1] addresses T1, ICOS-ICOSL (Homo sapiens, UniProt O75144+Q9Y6W8).
T1 sequence (O75144 whole entry): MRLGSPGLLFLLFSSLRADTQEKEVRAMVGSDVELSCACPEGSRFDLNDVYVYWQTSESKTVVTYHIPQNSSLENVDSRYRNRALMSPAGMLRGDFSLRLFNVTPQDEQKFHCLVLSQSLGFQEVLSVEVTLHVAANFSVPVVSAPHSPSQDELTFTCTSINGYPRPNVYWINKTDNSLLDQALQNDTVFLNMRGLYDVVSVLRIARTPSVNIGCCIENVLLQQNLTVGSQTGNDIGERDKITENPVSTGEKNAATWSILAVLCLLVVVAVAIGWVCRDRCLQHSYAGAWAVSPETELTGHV
T1 sequence (Q9Y6W8 whole entry): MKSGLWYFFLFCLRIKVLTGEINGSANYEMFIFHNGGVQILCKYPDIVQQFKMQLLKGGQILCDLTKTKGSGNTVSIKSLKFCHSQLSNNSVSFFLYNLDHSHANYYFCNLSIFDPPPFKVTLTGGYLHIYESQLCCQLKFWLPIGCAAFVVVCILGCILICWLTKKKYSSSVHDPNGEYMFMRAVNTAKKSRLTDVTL
The experiment in a line: Inhibition of C-terminal IgG1 Fc region fused human ICOS extracellular domain (1 to 141 residues)/C-terminal polyhistidine tagged human ICOSL extracellular domain (1 to 258 residues) interaction incubated for 1 hr by TR-FRET assay. It is filed as protein assay. Put shortly:
(§1)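 Fc-tagged human ICOS and His-tagged ICOSL, 10 nM each final, with Tb cryptate anti-His mAb (1 nM) donor and XL665 anti-human Ab (10 nM) acceptor. Compounds in DMSO (0.1%)/PBS pH 7.4, 1 h at room temperature. Read 665/620 nm ratio ×100 with 340 nm excitation. Percent inhibition scaled 0% (DMSO) to 100% (1 μM anti-ICOS mAb). Triplicate, single run. Single-dose screen at 50 μM final; IC50 from dose–response.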
(In general: In TR-FRET formats the signal depends on donor and acceptor labels being close together.)

The target in data set [2] is T1, ICOS-ICOSL. The data set is described as follows: Inhibition of ICOS (unknown origin)/C-terminal IgG1 FC region fused human ICOSL interaction by ELISA. It is filed as protein assay. In short, it runs like this: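 Commercial ICOS/ICOSL ELISA kit, run per manufacturer's protocol. Anti-ICOS antagonist mAb as positive control. Triplicate, single run.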
On the technique in general: In an ELISA, binding on a coated surface is turned into a signal by an enzyme label.

Data set [3] concerns the target T2, ICOS-ICOSL (Homo sapiens) (UniProt O75144+Q9Y6W8). The experiment in a line: Inhibition of C-terminal IgG1 Fc region fused human ICOS extracellular domain (1 to 141 residues)/C-terminal polyhistidine tagged human ICOSL extracellular domain (1 to 258 residues) interaction assessed as reduction in FRET signal at 50 uM incubated for 1 hr by TR-FRET assay relative to control. It is filed as protein assay. Put shortly:
as §1

Data set [4] is described as follows: Metabolic stability in rat liver microsomes. The format is ADME, Microsome. On the technique in general: Microsomes from liver hold many membrane-bound enzymes, among them those of drug oxidation.
Data set [5] deals with T2, ICOS-ICOSL (Homo sapiens). The data set is described as follows: Inhibition of human ICOS expressed in Jurkat T cells coexpressing TCR/CD3 and NanoLuc luciferase reporter/ICOSL (unknown origin) expressed in CHO-K1 cells interaction assessed as reduction in luminescence. It is filed as cell-based. Particulars: dose 5-20 µM. In short, it runs like this: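 Commercial blockade kit, run per manufacturer's protocol. ICOS effector Jurkat cells (NanoLuc reporter) co-cultured with ICOSL/CHO-K1 cells carrying a TCR/CD3 activator. Compound tested at 5, 10 and 20 μM; anti-ICOS mAb (100 nM) as positive control. Luminescence compared with untreated control. Triplicate, single run.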

Data set [6] can be described thus: Stability in simulated intestinal fluid at pH 6.5. The format is ADME. The note with it: simulated gi fluid.
In data set [7] the test system is HEL 299. The data set is described as follows: Cytotoxicity against human HEL 299 cells. The format is toxicity, cell-based.
Data set [8] in a line: Metabolic stability in human plasma measured at 120 mins. The format is ADME, cell-free. The note with it: 2 h.
Data set [9] is described as follows: Stability in simulated gastric fluid at pH 1.6. It is filed as ADME. The note with it: simulated gi fluid.

As for `COc1c(Cl)cc2c([nH]c3cnccc32)c1NC(=O)c1cccnc1C`, the results for the IC50 in data set [1] and in data set [2] were 12.2 µM and 10.3 µM, respectively. For the same compound, the inhibition in data set [3] is above 90%. On to `COc1cccc(C(=O)Nc2cc(Cl)cc3c2[nH]c2cnccc23)c1`, for which, in data set [1], the IC50 was 36.7 µM.

Consider `COc1c(Cl)cc2c([nH]c3cnccc32)c1NC(=O)c1cncnc1C`, for which the 50% inhibitory concentration (IC50) in [1] was 5.65 µM. Compound `O=C(Nc1cc(Cl)cc2c1[nH]c1cnccc12)c1ccccn1` showed an IC50 in data set [1] of 28.6 µM.

`CCOc1ccc(-c2nc(C(=O)Nc3ccccc3Cl)cc3c2[nH]c2ccccc23)cc1OC`: in data set [1], the IC50 is above 50 µM.

Regarding `CC1(C)CN[C@@H](C(=O)Nc2cc(Cl)cc3c2[nH]c2cnccc23)CO1`, the IC50 in [1] amounted to 11.1 µM. In data set [1], `COc1ccccc1C(=O)Nc1cc(Cl)cc2c1[nH]c1cnccc12` gave an IC50 of 43.7 µM. The same measure, in the same setting: as for `O=C(Nc1cc(Cl)cc2c1[nH]c1cnccc12)c1cccnc1`, the figure is 13.9 µM; as for `O=C(Nc1cc(Cl)cc2c1[nH]c1cnccc12)c1ccccc1`, above 50 µM; as for `O=C(Nc1ccc(Cl)cc1)c1cc2c(cc1O)[nH]c1ccccc12`, above 50 µM. Same read-out and setting: the value for `O=C(Nc1cc(Cl)cc2c1[nH]c1cnccc12)c1ccncc1` was 31 µM; that for `O=C(Nc1ccc(Cl)cc1)c1c(O)ccc2c1[nH]c1ccccc12` was above 50 µM; that for `O=C(Nc1cc(Cl)cc2c1[nH]c1cnc(NCc3ccccc3)cc12)c1ccccn1` was 15.5 µM. On to `O=C(Nc1cc(Cl)cc2c1[nH]c1cnc(NCc3ccccc3)cc12)c1cccnc1`, for which the Stability entry in [4], in data set [6], in [8] and in data set [9] was “Stable” each time. Moreover, the IC50 in [1] is 4.68 µM. The inhibition result in data set [5] was “Dose-Dependent Effect”. Further, in data set [7], the Activity result was “Non-Toxic”. `O=C(Nc1cc(Cl)cc2c1[nH]c1cnc(NCc3ccccc3)cc12)c1ccncc1` came in with an IC50 in data set [1] of 18.4 µM. Turning to `O=C(Cc1ccccn1)Nc1cc(Cl)cc2c1[nH]c1cnccc12`, half-maximal inhibition in data set [1] (IC50) required 37.1 µM.

`COc1ccc(C(=O)Nc2cc(Cl)cc3c2[nH]c2cnccc23)cc1` had an IC50 in [1] of 49.3 µM.

By IC50 is commonly meant the concentration needed to halve the response being measured. Lower therefore signals greater potency in that assay. By inhibition is commonly meant the share of the control response that was lost under treatment.
